{"source": "paper PMC10739677", "about": "(Chembiochem : a European journal of chemical biology, 2023)", "key": {"A2780 cells": {"test_system": "A2780 cells", "assay": "Ferrostatin rescue experiment", "format": "cell-based, human", "conditions": "Ferrostatin-1 2 μM with EN25 50μM, A2780, 48 hr, Hoechst staining"}, "pure human GCLM protein": {"molecular_target": "T1, pure human GCLM protein (Homo sapiens, UniProt P48507)", "T1 sequence (P48507 1-274)": "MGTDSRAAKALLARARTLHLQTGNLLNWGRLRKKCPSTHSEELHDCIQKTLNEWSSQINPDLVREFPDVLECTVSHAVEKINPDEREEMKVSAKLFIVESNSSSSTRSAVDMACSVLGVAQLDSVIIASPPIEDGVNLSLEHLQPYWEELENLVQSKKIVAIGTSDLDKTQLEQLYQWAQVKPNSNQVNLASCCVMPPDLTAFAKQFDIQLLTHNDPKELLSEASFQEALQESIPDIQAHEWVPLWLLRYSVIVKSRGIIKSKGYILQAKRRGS", "assay": "Gel-based ABPP", "format": "binding", "method_in_brief": "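Pure recombinant human GCLM (0.1 μg in 50 μL PBS) treated for 30 min at 37 °C with alkyne probe (10–100 μM final) or DMSO. In the competition format, protein is first preincubated with test compound for 30 min at 37 °C, then labelled with probe (50 μM final) for 2 h at 37 °C. Rhodamine-azide (1 μM final) appended by CuAAC, then reducing SDS-PAGE and in-gel fluorescence; silver stain confirms loading.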"}, "[1]": {"test_system": "RMG-1 ARID1A-positive ovarian cancer cells", "assay": "Cell viability by Hoechst staining, RMG-1", "format": "cell-based, human", "conditions": "Hoechst staining at 24 hr"}, "[2]": {"test_system": "cysteines within proteins in A2780 cells", "assay": "isoTOP-ABPP cysteine chemoproteomic profiling", "format": "cell-based, human", "conditions": "A2780 cells treated 90 min; IA-alkyne 100 μM"}, "siGCLM A2780 cells": {"test_system": "siGCLM A2780 cells", "assay": "Cell viability after GCLM knockdown", "format": "cell-based, human", "conditions": "siGCLM vs siControl A2780, 24 hr treatment, Hoechst staining"}, "[3]": {"molecular_target": "T2, GCL (pure human recombinant GCLC and GCLM) (Homo sapiens, UniProt P48506+P48507)", "T2 sequence (P48507 1-274)": "T1 sequence (P48507 1-274)", "T2 sequence (P48506 1-637)": "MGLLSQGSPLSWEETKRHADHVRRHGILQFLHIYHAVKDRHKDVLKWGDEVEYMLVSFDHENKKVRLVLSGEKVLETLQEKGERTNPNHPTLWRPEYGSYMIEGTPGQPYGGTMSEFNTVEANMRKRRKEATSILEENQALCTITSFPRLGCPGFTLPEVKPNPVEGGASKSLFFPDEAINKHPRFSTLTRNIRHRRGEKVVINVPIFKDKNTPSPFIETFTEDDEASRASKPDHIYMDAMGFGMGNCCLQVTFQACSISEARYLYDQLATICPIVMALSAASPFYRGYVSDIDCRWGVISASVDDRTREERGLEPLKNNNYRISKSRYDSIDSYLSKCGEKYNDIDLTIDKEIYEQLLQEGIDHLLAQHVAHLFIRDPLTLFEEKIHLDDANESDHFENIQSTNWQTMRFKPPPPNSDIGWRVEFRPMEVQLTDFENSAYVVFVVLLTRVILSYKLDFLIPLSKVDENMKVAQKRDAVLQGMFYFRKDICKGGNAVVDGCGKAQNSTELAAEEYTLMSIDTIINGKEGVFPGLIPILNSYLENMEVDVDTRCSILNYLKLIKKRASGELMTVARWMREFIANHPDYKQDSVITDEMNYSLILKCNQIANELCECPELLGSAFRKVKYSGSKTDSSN", "assay": "GCL functional assay", "format": "biochemical"}, "[4]": {"test_system": "GSH levels in A2780 cells", "assay": "LC-MS/MS quantification of GSH levels, A2780", "format": "cell-based, human", "conditions": "SRM LC-MS/MS 4hr post treatment"}, "[5]": {"molecular_target": "T3, GCLM C114 (pure human GCLM and GCLC) (Homo sapiens, UniProt P48507)", "T3 sequence (P48507 1-274)": "T1 sequence (P48507 1-274)", "T3 sequence (P48506 1-637 partner)": "T2 sequence (P48506 1-637)", "assay": "LC-MS/MS analysis of EN25 adduct on GCL complex", "format": "binding", "conditions": "EN25 50 μM, 30 min at 37°C; tryptic digest LC-MS/MS"}, "[6]": {"test_system": "GSH levels in RMG-1 cells", "assay": "LC-MS/MS quantification of GSH levels, RMG-1", "format": "cell-based, human", "conditions": "SRM LC-MS/MS 4hr post treatment"}, "[7]": {"test_system": "A2780 ARID1A-negative ovarian cancer cells", "assay": "Cell viability by Hoechst staining, A2780", "format": "cell-based, human", "conditions": "Hoechst staining at 24 hr", "method_in_brief": "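A2780 cells seeded at 6,000/well in 96-well plates and left to adhere overnight, then dosed with test compound or DMSO vehicle for 24 hr. Fixed and stained with 10% formalin plus Hoechst 33342 for 15 min in the dark at room temperature, then washed three times with PBS before fluorescence reading. Expressed as percentage of DMSO control, mean ± sem, n=6 biologically independent replicates.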"}}}
{"molecule": "CCOC(=O)c1ccc(NC2CCCCC2)c(N)c1", "note": "[ferrostatin, Ferrostatin-1]", "values": [{"measurement": "rescue of EN25-mediated cell viability impairment", "setting": "A2780 cells", "result": "attenuated the cell viability impairments conferred by EN25 treatment"}]}
{"molecule": "C=CC(=O)NCc1ccc(C(=O)Nc2ccc(Sc3ccc(C)c(C)c3)cc2)cc1", "note": "[EN25]", "values": [{"measurement": "competition of EN25-alkyne labeling of GCLM", "setting": "pure human GCLM protein; pre-incubation 30 min at 37°C, then EN25-alkyne 50 μM for 2 h", "result": "dose-responsive competition of this labeling by EN25"}, {"measurement": "cell viability impairment", "setting": "[1]", "result": "RMG-1 cancer cells showed resistance to EN25-mediated cell viability impairments"}, {"measurement": "proteome-wide selectivity: potential off-targets", "setting": "[2]", "result": "nine potential off-targets of EN25 out of >5000 cysteines"}, {"measurement": "cell viability impairment upon GCLM knockdown", "setting": "siGCLM A2780 cells", "result": "GCLM knockdown with siRNA conferred hypersensitivity to EN25-mediated cell viability impairments"}, {"measurement": "IC50", "setting": "[3]", "result": 16, "unit": "µM"}, {"measurement": "GSH levels", "setting": "[4]", "result": "significantly lowered GSH levels in A2780 cancer cells"}, {"measurement": "site of covalent modification on GCL complex", "setting": "[5]", "result": "selective and covalent EN25 modification of C114 on GCLM"}, {"measurement": "GSH levels", "setting": "[6]", "result": "no changes observed in RMG-1 cells"}, {"measurement": "cell viability impairment", "setting": "[7]", "result": "more sensitive A2780 cancer cell line"}]}
{"molecule": "C#CCOc1ccc(-c2ccc(CNC(=O)c3ccc(CNC(=O)C=C)cc3)cc2)cc1", "note": "[EN25-alkyne]", "values": [{"measurement": "covalent labeling of GCLM", "setting": "pure human GCLM protein; in-gel fluorescence after CuAAC with rhodamine-azide", "result": "showed covalent labeling of GCLM"}, {"measurement": "IC50", "setting": "[3]", "result": 3.6, "unit": "µM"}]}
